Source: PubChem
Exocytosis inh: lytic granule exocytosis inhibition; hit rate 0.66% among 360,000; TALL-104 LAMP-1 surface exposure, flow cytometry; cells stimulated with thapsigargin and PMA; inhibition, % at 10 µM;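 active = inhibition above about 55%, limit read from the data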
EP2 mod: modulators of human EP2 prostaglandin E2 receptor. EP2-expressing cells, cAMP HTRF FRET, PGE2 co-stimulation. induction, % at 25 µM. hit rate 0.83% among 260,000. AID 940;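 active = compounds whose cAMP rise, as percent of the full-agonist control response, exceeds 60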;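 also: rat C6 glioma line stably carrying human EP2 under a CMV promoter; the protocol text gives 20 µM as final concentration; 100% = response of wells given 1 µM PGE2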
Target sequence (P43116 whole entry, looked up): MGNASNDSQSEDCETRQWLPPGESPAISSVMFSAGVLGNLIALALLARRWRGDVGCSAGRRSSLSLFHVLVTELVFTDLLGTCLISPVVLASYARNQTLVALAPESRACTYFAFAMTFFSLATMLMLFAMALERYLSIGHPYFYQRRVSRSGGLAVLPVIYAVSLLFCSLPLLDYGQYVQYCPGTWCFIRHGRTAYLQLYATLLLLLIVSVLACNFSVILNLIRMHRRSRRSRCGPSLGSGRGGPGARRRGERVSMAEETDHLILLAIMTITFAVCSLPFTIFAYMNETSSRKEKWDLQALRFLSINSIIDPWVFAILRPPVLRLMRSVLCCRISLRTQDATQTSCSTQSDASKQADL
T cell modulator: T cell immune modulators affecting CD8 T cell-vesicle binding. 2C CD8+ T cell-vesicle binding, flow cytometry; hits give low values. hit rate 0.068% among 330,000. response (vesicle binding), % at 7 µM. AID 2052;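 active = response, share of CD8 T cells binding vesicles, and their 90th percentile fluorescence all below set limits, cut at about 80% in these data, passing the limit was not always enough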;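 also: values below 100% mean blocked vesicle binding to the CD8+ T cells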
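System: murine 2C transgenic CD8+ T lymphocytes; also added: QL9-loaded Drosophila micro-vesicles; times: binding 1.5 h at 37 °C; measured by: flow cytometry, PE anti-B7-1 (FL2) versus Alexa647 anti-CD8 (FL8), PFA-fixed; control set: Peptide-free naked vesicles (low) and QL9 vesicles with 0.7% DMSO vehicle (high)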
MC4R antagonist: antagonists of human melanocortin 4 receptor (MC4R); P32245; MC4R-expressing cells, MTII-stimulated cAMP, LANCE TR-FRET; inhibition, % at 6.5 µM; hit rate 0.48% among 360,000;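 active = inhibition above its plate's cutoff, the mean of tested wells on that plate plus 3 SD, cut at about 29% in these data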;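 also: 0% = Melanotan II alone and 100% = Melanotan II plus saturating MCL0020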
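System: U2OS-MC4R stable cell line; Technique: Eu-cAMP/anti-cAMP TR-FRET, emission 671 nm; Repeats: single well per compound; Also added: Melanotan II; Dosing: one concentration, 6.5 µM nominal; Schedule: 30-min compound, 1-h challenge, 1-h detection, room temperature.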
MC4R ag barr: activates human MC4R beta-arrestin recruitment | P32245 | activation, % at 8.9 µM | U2OS MC4R beta-arrestin complementation, luminescence; percent of melanotan II response, DMSO zero | hit rate 0.98% among 360,000 | AID 540308;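 active = activation above a per-plate cutoff, the mean activation of sample wells on that plate plus 3 SD, cut at about 8% in these data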
EP2 antag: inhibitors of human EP2 prostaglandin E2 receptor. P43116. hit rate 0.52% among 260,000. inhibition, % at 25 µM. C6 glioma cells expressing human EP2, cAMP TR-FRET; cells stimulated with saturating PGE2;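 active = percent inhibition above 40 after rounding to a whole number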;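 also: rat C6 glioma host cells with rolipram phosphodiesterase inhibitor present; the protocol text gives 20 µM as final concentration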
MC4R barr conf: human MC4R beta-arrestin agonism confirmation; shares compounds with MC4R ag barr; activation, % at 8.9 µM; hit rate 31% among 2,400; U2OS MC4R beta-arrestin recruitment, luminescence; scaled DMSO 0%, Melanotan II 100%;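 active = mean activation across replicates above the hit cutoff set in the earlier primary screen, cut at about 8% in these data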
MOR DOR agonist: activates mu-delta opioid heterodimer, MC4R agonist counter-screen | shares compounds with MC4R ag barr | U2OS PathHunter beta-arrestin, beta-gal luminescence; percent of deltorphin B response, DMSO zero | activation, % at 9.2 µM | hit rate 5.8% among 2,400;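 active = mean activation across replicates exceeds the hit threshold derived in the earlier primary screen, cut at about 18% in these data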;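 also: 100% = deltorphin B at 0.9 µM final and 0% = DMSO alone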
Numbers without * were called inactive; i = inactive; . = no result given. This is a sample that favours compounds with a hit; in the whole collection about 2.6% have one here.

SMILES	Exocytosis inh	EP2 mod	T cell modulator	MC4R antagonist	MC4R ag barr	EP2 antag	MC4R barr conf	MOR DOR agonist
CCOC(=O)c1nn(-c2cccc(OC)c2)c2nc(CC)c(C#N)c(=O)n12	0	25	246	7	11*	12	5	5
CCOC(=O)C1CCN(C(=O)CCCN2C(=O)c3ccccc3C2=O)CC1	-1	12	244	2	-1	8	.	.
Cc1c(C(=O)Nc2ccc(-c3nnc4n3CCCCC4)cc2)oc2c1ccc1ccccc12	5	-52	341	13	11*	6	6	3
O=C(Nc1ccccc1)Nc1sccc1-c1nc2ccccc2s1	1	18	i	26	17*	9	5	5
COc1ccccc1S(=O)(=O)Cc1ccc(C(=O)NCc2ccc(C)cc2)o1	-8	.	304	0	0	.	.	.
CC1(C)C(=O)Nc2ccccc2N1C(=O)Cn1ncc(Cl)c(Cl)c1=O	11	-24	138	16	-3	13	.	.
Cc1cc(C(=O)OCC(=O)c2ccc3c(c2)NC(=O)CO3)c2ccccc2n1	2	-3	215	-2	4	6	.	.
CN(C)c1ccccc1-c1cc(NC=O)c2ncc(-c3cccc(C(F)(F)F)c3)n2c1	-12	.	.	-6	27*	.	27*	5
c1ccc(Cn2nnc3c(Nc4ccc5c(c4)OCO5)nc(C4CC4)nc32)cc1	1	6	.	9	18*	7	3	5
CC1CCN(S(=O)(=O)c2ccc(Cl)cc2Br)CC1	-1	17	622	6	2	2	.	.
CN(C)c1ccc([N+](=O)[O-])cc1C(=O)NCC(c1ccco1)N(C)C (stereo not drawn)	12	.	144	-4	2	.	.	.
Cc1c(Cl)cccc1NC(=S)NCCc1ccc(Cl)cc1	26	.	202	5	2	.	.	.
CC1CCCC(C)N1C(=O)COC(=O)CNC(=O)C12CC3CC(CC(C3)C1)C2 (stereo not drawn)	-2	.	918	9	-2	.	.	.
Cc1c(Cc2ccccc2)sc(NC(=O)Cc2ccccc2)c1C(N)=O	-1	.	354	6	11*	16	4	5
CCCOc1ccc(F)cc1-c1cc(C(=O)Nc2cc(OC)ccc2OC)[nH]n1	1	.	.	5	16*	.	1	11
CC(C)COc1ccc(-c2nnc(-c3ccco3)o2)cc1	5	41	249	-3	0	5	.	.
O=C(CN1CCN(c2ccccc2)CC1)NC(=O)NCc1ccccc1	4	.	389	5	14*	.	5	2
COc1cc(NC(=O)CSc2nc(C(C)C)nc3sc(C)c(C)c23)cc(OC)c1	.	51	.	.	.	20	.	.
COc1ccccc1CCNC(=O)c1cc(-c2ccncc2)nc2ccc(Br)cc12	0	-1	.	7	18*	2	10*	4
CCc1nc(Nc2cc(OC)ccc2OC)c2oc3ccccc3c2n1	5	.	74	3	10*	.	1	3
Cc1ccc(C(=O)Cn2c(C(=O)/C=C/c3ccccc3)nc3ccccc32)cc1	10	9	440	7	20*	8	21*	4
CCN1C(=O)/C(=C2/Sc3ccc(OC)cc3N2C)SC1=Nc1cccc(O)c1	-7	-13	276	14	14*	30	17*	12
C=CCNC(=S)Nc1c(N)n(C)c(=O)n(C)c1=O	-4	-12	229	8	2	8	.	.
Cc1ccc(C)c(N2CCN(C(=O)c3cc4c(C)nc5ccccc5c4o3)CC2)c1	2	.	450	20	2	.	.	.
CC1(C)CC(N=c2cc(-c3ccccc3)oc3ccc(Cl)cc23)CC(C)(C)N1	51	-52	.	14	24*	7	6	10
SMILES	Exocytosis inh	EP2 mod	T cell modulator	MC4R antagonist	MC4R ag barr	EP2 antag	MC4R barr conf	MOR DOR agonist
O=C(CNC(=O)c1ccc(Br)cc1)NC1=NCCS1	-2	.	481	8	1	.	.	.
CC(=O)c1cccc(N(C(=O)c2ccco2)C(C(=O)NC2CCCCC2)c2ccc(C)o2)c1 (stereo not drawn)	6	.	506	17	-1	.	.	.
Cc1cc[n+](-c2[nH]c(=O)sc2/C=N/N=C(\[O-])c2ccccc2)cc1C	-4	2	.	-23	-1	5	.	.
COc1cc(-c2cc(NC=O)c3ncc(-c4cccc(C(F)(F)F)c4)n3c2)cc(OC)c1OC	9	.	.	-28	22*	.	19*	8
Cn1c(SCC(=O)NC2CC2)nnc1-c1ccccn1	-2	.	229	-1	0	.	.	.
Cc1ccc(C(C(=O)NC2CCCCC2)N(C(=O)Cc2c[nH]c3ccccc23)c2ccccc2)o1 (stereo not drawn)	2	48	698	-6	12*	14	6	10
Cc1ccc(S(=O)(=O)NCC(C)n2nc(C)nc2C)cc1 (stereo not drawn)	4	.	379	0	-2	.	.	.
CSc1ccccc1NC(=O)Nc1cccc(Cl)c1Cl	-4	6	i	-1	16*	3	9.2*	9
CSc1ccc(CN2CCc3c([nH]c4ccccc34)C2)cc1	49	.	266	1	11*	.	3	8
Cc1ccc(-c2cc(NC(=O)CCl)n(-c3ccccc3)n2)cc1	0	4	227	26	1	.	.	.
O=C(c1ccc(S(=O)(=O)NCC2CCCO2)cc1)N1CCN(c2ccccc2)CC1 (stereo not drawn)	-1	-4	250	-5	-2	2	.	.
Cc1ccc2nsnc2c1NC(=O)c1sc2ccccc2c1Cl	4	23	458	6	13*	16	3	4
Cc1cc(C)cc(-n2nnnc2SCC(=O)Nc2nc(-c3ccc(Cl)cc3)cs2)c1	-1	5	214	4	27*	5	7	3
Cc1ccccc1OCc1nnc(SCC(=O)Nc2ccc3nc(SCC(=O)Nc4ccccc4)sc3c2)n1C	0	7	115	-1	18*	8	6	5
COC(=O)c1ccc(CN2CCCC(CNC(=O)Cc3ccc(OC)cc3)C2)cc1 (stereo not drawn)	2	.	182	13	-2	.	.	.
COCCNc1ncnc2c1ncn2[C@H]1CN(CCOC)C[C@@H](CO)O1	-2	.	.	-6	-1	.	.	.
O=C(CCN1C(=O)/C(=C\c2ccccc2)SC1=S)NNC(=O)c1ccccc1O	15	.	i	-2	10*	.	3	3
Cc1ccc(NC(=O)COC(=O)c2ccccc2Nc2ccccc2)cc1	0	-11	166	-6	13*	4	3	5
